Compound activity deposited in PubChem by several laboratories.
WNV NS2B-NS3 inh = WNV NS2B-NS3 proteinase inhibition | P06935 | WNV NS2B-NS3 protease, fluorogenic substrate Ex360/Em465; stronger effect = lower value | z-score (test concentration not listed) | actives 0.18% (n = 65,000); in the data active = z-score below about -3
D1 allo mod = allosteric modulators of human D1 dopamine receptor; P21728; HEK293 D1, CRE-luciferase, dopamine EC30 potentiation; actives deviate in either direction; B-score at 10 µM; actives 5.9% (n = 58,000); AID 641;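 active = luminescence count or its row- and column-corrected plate score outside the 99.7% band of the plate's sample wells, on either side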
Target sequence (P21728 whole entry, looked up): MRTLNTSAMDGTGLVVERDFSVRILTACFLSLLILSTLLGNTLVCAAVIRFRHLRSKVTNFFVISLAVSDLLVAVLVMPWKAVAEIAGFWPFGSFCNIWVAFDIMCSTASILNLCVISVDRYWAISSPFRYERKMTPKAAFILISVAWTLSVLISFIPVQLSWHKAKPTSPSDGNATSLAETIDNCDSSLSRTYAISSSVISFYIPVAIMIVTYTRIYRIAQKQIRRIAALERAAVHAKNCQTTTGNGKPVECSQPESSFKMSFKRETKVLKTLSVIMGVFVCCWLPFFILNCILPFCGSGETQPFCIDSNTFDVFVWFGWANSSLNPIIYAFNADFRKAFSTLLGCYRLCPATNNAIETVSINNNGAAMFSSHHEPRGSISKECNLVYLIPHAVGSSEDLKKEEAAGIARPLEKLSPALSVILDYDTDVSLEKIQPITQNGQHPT
AP ELISA ortho = alternative pathway complement inhibition, orthogonal assay; Human serum alternative complement pathway, LPS-coated ELISA, C3 deposition; tested in compound mixtures; inhibition, % at 5 µM; actives 0.08% (n = 62,000);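 active = inhibition above 30% in each of the two pooled mixtures holding the compound, so the lower value exceeds 30%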;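 note: 0% = serum in Mg-EGTA without compound and 100% = EDTA serum blank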
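Test system: human serum complement alternative pathway, C3 deposition onto LPS / Medium: Mg2+-EGTA GVB++ buffer containing human serum at 1:15 dilution / Probe or stimulus: Plate-bound LPS / Times: 1 h at 37 °C / Signal: ELISA with HRP anti-human C3 antibody, TMB substrate, absorbance 450 nm / Measure: percent inhibition / Repeats: two pool placements per compound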
hDAT+cocaine = human DAT dopamine uptake with cocaine, either direction. actives 1.3% (n = 110,000). B-score at 10 µM. LLC-PK1 hDAT cells, [14C]-dopamine uptake with cocaine IC80; actives deviate in either direction. AID 449768;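 active = Z score or B-score, a plate-position-corrected score, falls beyond the plate's 99.7% confidence bounds, in either direction; inactive = both scores lie inside the 99.7% bounds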;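 note: scored against the spread of the other compound wells on the same plate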
D1 PAM confirm = confirmation of human D1 dopamine receptor allosteric modulators | AID 642 | luminescence at 10 µM | shares compounds with D1 allo mod | HEK293 D1 CRE-luciferase, dopamine EC30 potentiation; stronger effect = higher value | actives 88% (n = 2,200);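 active = luminescence in either of two replicates above the same-plate mean plus 3 SD of the low-dose dopamine control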
D1 no dopamine = secondary test of D1 modulators: activity without dopamine; shares compounds with D1 allo mod; HEK293 D1 CRE-luciferase, luminescence, no dopamine; stronger effect = higher value; luminescence at 10 µM; actives 0.8% (n = 1,900); AID 646; in the data active = luminescence above about 3900
Isoprot counter = isoproterenol response counter-screen activity for D1 modulators | shares compounds with D1 allo mod | luminescence at 10 µM | HEK293 D1 CRE-luciferase, isoproterenol EC30 counter-screen; stronger effect = higher value | actives 63% (n = 2,200) | AID 647;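 active = luminescence in either replicate above plate mean of wells with a partly effective reference agonist dose plus 3 SD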;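 note: isoproterenol raises cAMP through native beta-adrenoceptor Gs so signal bypasses D1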
An asterisk follows results filed as active; x = not tested or not shown. Only a selection was taken, and hits are over-represented in it overall.

SMILES	WNV NS2B-NS3 inh	D1 allo mod	AP ELISA ortho	hDAT+cocaine	D1 PAM confirm	D1 no dopamine	Isoprot counter
O=c1c2ccccc2nc(-c2ccc(Br)cc2)n1Cc1ccccc1	x	x	x	-0.18	x	x	x
CC(C)CCn1c(SCc2ccc(Cl)cc2)nc2c1c(=O)[nH]c(=O)n2C	1.2	14*	10	0.54	13248*	x	4960*
CC(=O)Nc1nc(C)nc(-c2ccccc2)c1C(C)=O	0.19	2.5	29	-0.1	x	x	x
CC(=O)Nc1c(C(=O)C2CC2)oc2ccccc12	0.0097	8.3*	-11	-0.77	13456*	1564	3536*
c1csc(Cc2nn3c(-c4n[nH]c5c4CCC5)nnc3s2)c1	-1.4	3.4*	15	0.053	8576*	1600	3740*
CCC(NC(C)C)C(O)c1ccc(O)c2[nH]c(=O)ccc12 (stereo unspecified)	0.49	14*	14	-0.95	8644*	3980*	5668*
NC(=O)[C@@H]1CCCNc2c(I)cc([N+](=O)[O-])cc2C(=O)N[C@@H](CO)C(=O)NCC(=O)N1	x	x	x	-0.86	x	x	x
COCCn1c(C2CCCCC2)nc2sc3ccccc3c(=O)c2c1=O	0.96	3.4*	0	1.7	10064*	x	2492
COc1ccc(C(=O)NC(Cc2ccccc2)c2ccc3c(c2)OCCCO3)cc1 (stereo unspecified)	x	x	x	-0.28	x	x	x
CCOC(=O)c1[nH]c(C(=O)O)c(CCN(CC)CC)c1C	-1.3	x	x	-0.48	x	x	x
O=c1nc2scc(-c3ccccc3)n2c2ccccc12	2.4	3.4*	17	-1	17356*	1720	3164
CC(=O)c1cc(C(=O)Nc2ccc(C(=O)O)cc2)oc1C	x	x	x	-0.43	x	x	x
CC12CC(NC(=O)N1c1cccc(C(=O)N3CCN(c4ccccn4)CC3)c1)c1ccccc1O2 (stereo unspecified)	2	0.22	7	1.9	x	x	x
CCOC(=O)c1[nH]c(CSc2nnc(-c3ccc(OC)cc3)o2)c(C(=O)OCC)c1C	0.42	4.8*	-3	-0.53	13216*	1404	4084*
COc1ccc(OC)c(S(=O)(=O)N2CCC(C(=O)Nc3cc(C)ccc3C)CC2)c1	x	x	x	0.2	x	x	x
COC(=O)c1ccc(CSc2nc3ccccc3c(=O)n2Cc2ccco2)o1	0.24	6.5*	13	-0.083	9240*	1456	3296*
c1ccc(Cn2nnc3c(N4CCCCCC4)ncnc32)cc1	0.04	6.4*	9	0.17	7556*	1448	3604*
CC(C)C1N=C2c3ccccc3N=C(SCC#N)N2C1=O (stereo unspecified)	0.89	5.1*	14	-0.24	10160*	1524	2844
CCOC(=O)c1ccccc1NC(=O)c1ccc(NS(C)(=O)=O)cc1	0.2	19*	12	1.2	19196*	1760	4308*
CCOc1ccc(-c2nnn(CC(=O)NCc3ccc(OC)cc3)n2)cc1OCC	-0.05	5.3*	-1	-0.6	6444*	1592	2528
COC(=O)c1sc(Nc2ccccc2)nc1C	-1.4	0.11	6	0.67	x	x	x
O=C(c1ccc2c(c1)OCO2)N1CCc2ccccc2C1	1.3	22*	14	0.86	18384*	1548	4216*
CCOC(=O)C(C)Sc1nc2c(c(=O)[nH]c(=O)n2C)n1C/C=C(/C)Cl (stereo unspecified)	0.32	9.3*	10	-0.014	12104*	1572	4240*
COc1ccc(N2CCN(CCNC(=O)CCS(=O)(=O)c3cccc4nsnc34)CC2)cc1	0.55	0.038	15	x	x	x	x
CC(NC(=O)c1cccnc1)C(c1cccs1)N1CCN(C)CC1 (stereo unspecified)	0.66	x	19	-0.72	x	x	x
SMILES	WNV NS2B-NS3 inh	D1 allo mod	AP ELISA ortho	hDAT+cocaine	D1 PAM confirm	D1 no dopamine	Isoprot counter
S=C1NCCOCCOCCOCCOCCNC(=S)NCCOCCOCCOCCOCCN1	x	x	x	-0.00032	x	x	x
C=CCNC(=O)C1CC(c2cccc(OC)c2)=NO1 (stereo unspecified)	-0.26	4.4*	17	-0.36	7068*	1696	2508
N#Cc1c2n(c3c(=O)n(Cc4ccc(Cl)cc4)cnc13)CCCC2	0.61	2.6*	5	0.43	10052*	1408	3896*
O=C(Nc1nc2ccccc2s1)C1CC(=O)N(c2ccc(F)cc2)C1 (stereo unspecified)	x	x	x	1.1	x	x	x
CC(C)N=C(NC#N)SCc1ccc(F)cc1	-0.39	-0.6	2	-1.1	x	x	x
O=c1ccn(Cc2ccccc2)c(=O)n1Cc1ccccc1	-0.27	2.9*	5	2.8*	12736*	1644	3316*
C=CCN(C/C(=N\O)c1sc(C(=O)OCC)nc1C)c1cccc(Br)c1	x	x	x	-1	x	x	x
COC(=O)c1c(NC(=O)Cc2cccs2)sc(C(=O)NC2CCCCC2)c1C	x	x	x	-0.12	x	x	x
CC1(C)CC(=O)C(C=NCC2CCN(C(=O)Nc3ccccc3)CC2)=C(O)C1	-1	0.42	6	x	x	x	x
COc1cc(=O)n(C)c2c(O)cccc12	x	x	x	-0.32	x	x	x
Clc1ccccc1Cn1nnc2c(NCC3CC3)ncnc21	0.85	2.8*	13	-0.28	6104*	1744	3312*
CS(=O)(=O)c1ccc2nc(NC(NC(=O)c3ccco3)(C(F)(F)F)C(F)(F)F)sc2c1	1.8	x	x	x	x	x	x
Cc1ccc(N2CCCn3c2nc2c3c(=O)n(CC(=O)OCc3ccccc3)c(=O)n2C)cc1C	-0.39	-1.4	-3	x	x	x	x
CCN1CCN(c2nc3c(c(=O)n(C)c(=O)n3C)n2CCSc2nccc(C)n2)CC1	-0.57	0.037	-7	0.35	x	x	x
C/C(N)=C(/C#N)C(=O)CSc1nnc(SCc2ccc(Cl)cc2)s1	0.75	6.7*	13	-0.06	6760*	1560	3044
COC(=O)c1c(-c2ccccc2)csc1NC(=O)c1ccco1	1.5	4.9*	-2	-0.093	6288*	1440	2608
C=C(C)C1Cc2nc(N)nc(C)c2C1 (stereo unspecified)	-0.7	14*	4	-0.82	14408*	1772	4520*
Cc1ccc(N2CCCCn3c2nc2c3c(=O)n(CC(=O)O)c(=O)n2C)cc1	-0.97	0.47	2	-1.7	x	x	x
CCOC(=O)/C(=N/Nc1ccc(Cl)cc1)S(=O)(=O)c1ccccc1	x	x	x	-0.8	x	x	x
c1ccc(Oc2nc(Oc3ccccc3)nc(N3CCOCC3)n2)cc1	-0.61	3.7*	-7	-0.0016	6884*	x	2828*
C=CCOC(=O)C(C#N)c1nc2ccccc2nc1N1CCCC1 (stereo unspecified)	2	3.1*	-3	-0.53	15796*	1724	3456*
CC1(C)CC(=O)C/C(=N/NC(=O)CCCOc2ccc(Cl)cc2Cl)C1	x	x	x	1.1	x	x	x
Cn1c(=O)[nH]c(=O)c2[nH]c(N(Cc3ccccc3)Cc3ccccc3)nc21	-0.36	8.4*	28	1.3	16252*	x	3704*
